Measured values published in ChEMBL document CHEMBL4368909, “Identification of Dihydrofuro[3,4- d]pyrimidine Derivatives as Novel HIV-1 Non-Nucleoside Reverse Transcriptase Inhibitors with Promising Antiviral Activities and Desirable Physicochemical Properties” (J Med Chem, 2019).
pEC50, pIC50: −log10 of the molar value. Converted amounts (≈) assume the structure as drawn.

Tests used:
[1] = target: Human immunodeficiency virus type 1 reverse transcriptase (Human immunodeficiency virus 1, UniProt Q72547); assay: Inhibition of recombinant HIV1 reverse transcriptase using (DIG)-dUTP and biotin-labeled dNTPs as substrate after 1 hr by ELISA
[2] = test system: Human immunodeficiency virus 1; assay: Resistance factor, ratio of EC50 for HIV1 harboring reverse transcriptase F227L/V106A double mutant to EC50 for wild type HIV1; assay type: functional
Summary of the method: (§1)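 The resistance factor is the EC50 against the mutant strain divided by the EC50 against wild-type HIV-1. Both were measured in MT-4 cells by MTT read-out of protection from virus-induced cytopathicity.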

[3] = test system: Human immunodeficiency virus 1; assay: Antiviral activity against HIV1 harboring reverse transcriptase F227L/V106A double mutant infected in human MT4 cells assessed as reduction in virus-induced cytopathic effect after 5 days by MTT assay; assay type: functional, organism-based; details: Human immunodeficiency virus 1, MT4, 120 h
[4] = test system: Human immunodeficiency virus 1; assay: Resistance factor, ratio of EC50 for HIV1 harboring reverse transcriptase E138K mutant to EC50 for wild type HIV1; assay type: functional; summary of the method: as §1
[5] = test system: Human immunodeficiency virus 1; assay: Resistance factor, ratio of EC50 for HIV1 harboring reverse transcriptase L100I mutant to EC50 for wild type HIV1; assay type: functional; summary of the method: as §1
[6] = test system: Human immunodeficiency virus 1; assay: Antiviral activity against HIV1 harboring reverse transcriptase Y188L mutant infected in human MT4 cells assessed as reduction in virus-induced cytopathic effect after 5 days by MTT assay; assay type: functional, organism-based; details: Human immunodeficiency virus 1, MT4, 120 h
[7] = test system: Human immunodeficiency virus 1; assay: Antiviral activity against HIV1 harboring reverse transcriptase L100I mutant infected in human MT4 cells assessed as reduction in virus-induced cytopathic effect after 5 days by MTT assay; assay type: functional, organism-based; details: Human immunodeficiency virus 1, MT4, 120 h
[8] = test system: Human immunodeficiency virus 1; assay: Antiviral activity against HIV1 harboring reverse transcriptase Y181C mutant infected in human MT4 cells assessed as reduction in virus-induced cytopathic effect after 5 days by MTT assay; assay type: functional, organism-based; details: Human immunodeficiency virus 1, MT4, 120 h
[9] = test system: Human immunodeficiency virus 2; assay: Antiviral activity against HIV2 ROD infected in human MT4 cells assessed as reduction in virus-induced cytopathic effect after 5 days by MTT assay; details: Human immunodeficiency virus 2, ISOLATE ROD, MT4, 120 h
[10] = test system: Human immunodeficiency virus 1; assay: Resistance factor, ratio of EC50 for HIV1 harboring reverse transcriptase Y181C mutant to EC50 for wild type HIV1; assay type: functional; summary of the method: as §1
[11] = test system: Human immunodeficiency virus 1; assay: Resistance factor, ratio of EC50 for HIV1 harboring reverse transcriptase K103N mutant to EC50 for wild type HIV1; assay type: functional; summary of the method: as §1
[12] = test system: Human immunodeficiency virus 1; assay: Antiviral activity against HIV1 harboring reverse transcriptase E138K mutant infected in human MT4 cells assessed as reduction in virus-induced cytopathic effect after 5 days by MTT assay; assay type: functional, organism-based; details: Human immunodeficiency virus 1, MT4, 120 h
[13] = test system: Human immunodeficiency virus 1; assay: Antiviral activity against wild type HIV1 3B infected in human MT4 cells assessed as reduction in virus-induced cytopathic effect after 5 days by MTT assay; assay type: functional, organism-based; details: Human immunodeficiency virus 1, 3B, MT4, 120 h
[14] = test system: MT4; assay: Cytotoxicity against human MT4 cells after 5 days by MTT assay; assay type: cell-based; details: mt4, 120 h
[15] = test system: Human immunodeficiency virus 1; assay: Antiviral activity against HIV1 RES056 infected in human MT4 cells assessed as reduction in virus-induced cytopathic effect after 5 days by MTT assay; assay type: functional, organism-based; details: Human immunodeficiency virus 1, RES056, MT4, 120 h
[16] = test system: Human immunodeficiency virus 1; assay: Resistance factor, ratio of EC50 for HIV1 harboring reverse transcriptase Y188L mutant to EC50 for wild type HIV1; assay type: functional; summary of the method: as §1
[17] = test system: Human immunodeficiency virus 1; assay: Antiviral activity against HIV1 harboring reverse transcriptase K103N mutant infected in human MT4 cells assessed as reduction in virus-induced cytopathic effect after 5 days by MTT assay; assay type: functional, organism-based; details: Human immunodeficiency virus 1, MT4, 120 h
[18] = Selectivity ratio of CC50 for human MT4 cells to EC50 for HIV1 harboring reverse transcriptase F227L/V106A double mutant infected in human MT4 cells; assay type: toxicity, cell-based; details: read-out: Ratio CC50/EC50
[19] = Selectivity ratio of CC50 for human MT4 cells to EC50 for HIV1 harboring reverse transcriptase K103N mutant infected in human MT4 cells; assay type: toxicity, cell-based; details: read-out: Ratio CC50/EC50
[20] = Selectivity ratio of CC50 for human MT4 cells to EC50 for HIV1 harboring reverse transcriptase E138K mutant infected in human MT4 cells; assay type: toxicity, cell-based; details: read-out: Ratio CC50/EC50
[21] = Aqueous solubility of the compound in FASSIF by HPLC analysis; assay type: physicochemical; details: simulated gi fluid
Summary of the method: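 Solubility read by HPLC in fasted state simulated intestinal fluid (FaSSIF).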

[22] = Selectivity ratio of CC50 for human MT4 cells to EC50 for HIV1 harboring reverse transcriptase Y188L mutant infected in human MT4 cells; assay type: toxicity, cell-based; details: read-out: Ratio CC50/EC50
[23] = Selectivity ratio of CC50 for human MT4 cells to EC50 for HIV1 harboring reverse transcriptase Y181C mutant infected in human MT4 cells; assay type: toxicity, cell-based; details: read-out: Ratio CC50/EC50
[24] = Aqueous solubility of the compound at pH at 2 by HPLC analysis; assay type: physicochemical; details: buffer, pH 2
Summary of the method: (§2)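 Aqueous solubility read by HPLC in buffer at pH 2.0, 7.0 or 7.4.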

[25] = Aqueous solubility of the compound at pH at 7 by HPLC analysis; assay type: physicochemical; details: buffer, pH 7; summary of the method: as §2
[26] = Selectivity ratio of CC50 for human MT4 cells to EC50 for HIV1 RES056 infected in human MT4 cells; assay type: toxicity, cell-based; details: read-out: Ratio CC50/EC50
[27] = Selectivity ratio of CC50 for human MT4 cells to EC50 for HIV1 3B infected in human MT4 cells; assay type: toxicity, cell-based; details: read-out: Ratio CC50/EC50
[28] = Selectivity ratio of CC50 for human MT4 cells to EC50 for HIV1 harboring reverse transcriptase L100I mutant infected in human MT4 cells; assay type: toxicity, cell-based; details: read-out: Ratio CC50/EC50
[29] = test system: Human immunodeficiency virus 1; assay: Antiviral activity against HIV1 NL4-3 infected in human TZM-bl cells after 2 days by luciferase-bright glo assay; assay type: functional, organism-based; details: Human immunodeficiency virus 1, NL4-3, TZM-bl, 48 h
[30] = Aqueous solubility of the compound at pH at 7.4 by HPLC analysis; assay type: physicochemical; details: buffer, pH 7.4; summary of the method: as §2
[31] = test system: TZM; assay: Cytotoxicity against human TZM-bl cells after 4 days by XTT assay; assay type: cell-based; details: 96 h
[32] = Selectivity ratio of CC50 for human TZM-bl cells to EC50 for HIV1 NL4-3 infected in human TZM-bl cells; assay type: toxicity, cell-based; details: read-out: Ratio CC50/EC50
Summary of the method: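 The selectivity index is CC50/EC50 in TZM-bl cells against NL4-3. […] The highest concentration tested was 125 ng/mL.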

| SMILES | pIC50 [1] | Ratio EC50 [2] | pEC50 [3] | Ratio EC50 [4] | Ratio EC50 [5] | pEC50 [6] | pEC50 [7] | pEC50 [8] | pEC50 [9] | Ratio EC50 [10] | Ratio EC50 [11] | pEC50 [12] | pEC50 [13] | CC50 [14] | pEC50 [15] | Ratio EC50 [16] | pEC50 [17] | solubility [21] | solubility [24] | solubility [25] | further results |
| --- | --- | --- | --- | --- | --- | --- | --- | --- | --- | --- | --- | --- | --- | --- | --- | --- | --- | --- | --- | --- | --- |
| Cc1cc(C#N)cc(C)c1Oc1nc(NC2CCN(Cc3ccc(S(N)(=O)=O)cc3)CC2)nc2c1CCC2 | 7.04 | 32.3 | 7.45 | 38.4 | 5.3 | 7.85 | 8.23 | 7.85 | 4.23 | 12.9 | 10 | 7.37 | 8.96 | > 234 µM | 7.59 | 12.7 | 7.96 |  |  |  |  |
| Cc1cc(C#N)cc(C)c1Oc1nc(NC2CCN(Cc3ccncc3)CC2)nc2c1COC2 | 7.25 | 4.4 | 7.98 | 2.6 | 1.8 | 8.11 | 8.39 | 8.31 | 5.29 | 2.1 | 0.5 | 8.21 | 8.64 | 37.6 µM | 7.37 | 3.3 | 8.92 | 8.57 µg/mL (≈ 18.8 µM) | 223 µg/mL (≈ 488 µM) | 14.6 µg/mL (≈ 32 µM) | selectivity ratio [18]: 3580; selectivity ratio [19]: 31200; selectivity ratio [20]: 6020; selectivity ratio [22]: 4770; selectivity ratio [23]: 7630; selectivity ratio [26]: 871; selectivity ratio [27]: 15900; selectivity ratio [28]: 9040 |
| Cc1cc(C#N)cc(C)c1Oc1nc(NC2CCN(Cc3ccc(S(N)(=O)=O)cc3)CC2)nc2ccsc12 |  |  |  |  |  |  |  |  |  |  |  |  |  |  |  |  |  | 1.24 µg/mL (≈ 2.26 µM) | 190 µg/mL (≈ 346 µM) | 0.05 µg/mL (≈ 0.0911 µM) | pEC50 [29]: 8.94; solubility [30]: < 1 µg/mL; CC50 [31]: > 227 nM; selectivity ratio [32]: 196 |
| Cc1cc(C#N)cc(C)c1Oc1nc(NC2CCN(Cc3ccc(S(N)(=O)=O)cc3)CC2)nc2c1SCCC2 |  | 8.3 | 7.65 | 3.1 | 4.7 | 8.10 | 7.89 | 7.98 | < 3.83 | 3.8 | 1.9 | 8.07 | 8.57 | ≥ 148 µM | 7.39 | 3 | 8.28 |  |  |  |  |
| Cc1cc(C#N)cc(C)c1Oc1nc(NC2CCN(Cc3ccc(S(N)(=O)=O)cc3)CC2)nc2c1SCC2 | 7.13 | 2.9 | 7.86 | 2.7 | 1.2 | 8.00 | 8.24 | 8.10 | 5.18 | 1.7 | 1.3 | 7.89 | 8.37 | 19.9 µM | 7.54 | 2.2 | 8.23 | 10 µg/mL (≈ 18.2 µM) | 192 µg/mL (≈ 349 µM) | 8.26 µg/mL (≈ 15 µM) | selectivity ratio [18]: 1220; selectivity ratio [19]: 2840; selectivity ratio [20]: 1300; selectivity ratio [22]: 1640; solubility [30]: 2.54 µg/mL (≈ 4.61 µM); selectivity ratio [23]: 2070; selectivity ratio [26]: 692; selectivity ratio [27]: 4580; selectivity ratio [28]: 2880 |
